# Measurements: publication PMC5055850 (Bioorganic & medicinal chemistry, 2016)
# Where two headings read alike, the source gives them in different places.
# Tests used:
# Format in all cases: cell-based
# [1] = tested on: human polymorphonuclear neutrophils (hPMN); experiment: Ca2+ flux assay in human neutrophils; details: for EC50: Homo sapiens, Polymorphonuclear neutrophil, read-out: hPMN EC50; for hPMN Efficacy: % of the response induced by 5 nM fMLF
# Procedure, shortened: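 Neutrophils from healthy donors' blood, purified by dextran sedimentation, Histopaque 1077 gradient and hypotonic red-cell lysis (>95% pure, >98% viable). Cells in HBSS− with 10 mM HEPES were loaded with Fluo-4 AM (1.25 µg/mL final) for 30 min at 37 °C, then plated at 2 × 10^5 cells/well. Fluorescence (485/538 nm) read every 5 s for 240 s at room temperature. Peak change normalized to 5 nM fMLF. EC50 from 5–6-point nonlinear regression, three experiments.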
# FPR1 = target: T1, FPR1 (Homo sapiens, UniProt P21462); experiment: Ca2+ flux assay in FPR1-HL60 cells; details: for Emax: read-out: FPR1-HL60 Efficacy; for FPR1-HL60 Efficacy: % of the response induced by 5 nM fMLF
# T1 sequence (P21462 1-350): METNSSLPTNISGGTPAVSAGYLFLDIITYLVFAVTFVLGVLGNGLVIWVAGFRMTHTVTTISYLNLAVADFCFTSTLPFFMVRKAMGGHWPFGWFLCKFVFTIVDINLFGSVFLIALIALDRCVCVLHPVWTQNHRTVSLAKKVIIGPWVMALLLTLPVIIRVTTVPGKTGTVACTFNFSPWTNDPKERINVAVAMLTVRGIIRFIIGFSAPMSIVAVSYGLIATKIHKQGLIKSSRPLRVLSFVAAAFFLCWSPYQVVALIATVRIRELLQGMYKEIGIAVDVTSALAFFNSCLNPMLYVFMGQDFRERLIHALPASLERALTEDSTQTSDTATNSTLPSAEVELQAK
# Procedure, shortened: (§1)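 FPR1-, FPR2- or FPR3-transfected HL-60 cells grown in RPMI 1640 with 10% heat-inactivated FCS, 10 mM HEPES and G418 (1 mg/mL). Cells loaded with Fluo-4 AM (1.25 µg/mL final) for 30 min at 37 °C in the dark, then 2 × 10^5 cells/well. Fluorescence (ex 485/em 538 nm) read every 5 s for 240 s at room temperature. Peak rise over baseline normalized to 5 nM fMLF (FPR1) or 5 nM WKYMVm (FPR2, FPR3). EC50 from 5–6-point nonlinear fits, three independent experiments.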
# FPR2 = target: T2, FPR2 (Homo sapiens, UniProt P25090); experiment: Ca2+ flux assay in FPR2-HL60 cells; details: for Emax: read-out: FPR2-HL60 Efficacy; for FPR2-HL60 Efficacy: % of the response induced by 5 nM WKYMVm
# T2 sequence (P25090 1-351): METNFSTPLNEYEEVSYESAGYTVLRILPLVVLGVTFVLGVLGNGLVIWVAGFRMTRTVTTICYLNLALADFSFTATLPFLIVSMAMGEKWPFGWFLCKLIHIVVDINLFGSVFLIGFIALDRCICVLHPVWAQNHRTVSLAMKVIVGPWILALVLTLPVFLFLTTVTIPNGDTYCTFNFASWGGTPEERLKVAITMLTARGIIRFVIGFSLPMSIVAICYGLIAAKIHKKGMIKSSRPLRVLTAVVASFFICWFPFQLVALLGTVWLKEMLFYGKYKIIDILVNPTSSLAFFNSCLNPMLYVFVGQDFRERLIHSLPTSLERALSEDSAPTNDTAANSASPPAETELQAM
# Procedure, shortened: as §1
# [2] = tested on: mouse polymorphonuclear neutrophils (mPMN); experiment: Ca2+ flux assay in mouse neutrophils; details: for mPMN Efficacy: % of the response induced by 5 nM WKYMVm; for EC50: Mus musculus, Polymorphonuclear neutrophil, read-out: mPMN EC50
# Procedure, shortened: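 Neutrophils taken from BALB/c mouse tibia and femur bone marrow. Isolated on a 45/50/55/62/81% Percoll gradient (1600g, 30 min, 10 °C), then Histopaque 1119 to remove red cells, and kept in HBSS−. Ca2+ fluorescence (485/538 nm) monitored every 5 s for 240 s at room temperature after compound addition. Maximal change over baseline normalized to 5 nM WKYMVm. EC50 from 5–6-point nonlinear regression, three independent experiments.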
# FPR3 = target: T3, FPR3 (Homo sapiens, UniProt P25089); experiment: Ca2+ flux assay in FPR3-HL60 cells
# T3 sequence (P25089 1-353): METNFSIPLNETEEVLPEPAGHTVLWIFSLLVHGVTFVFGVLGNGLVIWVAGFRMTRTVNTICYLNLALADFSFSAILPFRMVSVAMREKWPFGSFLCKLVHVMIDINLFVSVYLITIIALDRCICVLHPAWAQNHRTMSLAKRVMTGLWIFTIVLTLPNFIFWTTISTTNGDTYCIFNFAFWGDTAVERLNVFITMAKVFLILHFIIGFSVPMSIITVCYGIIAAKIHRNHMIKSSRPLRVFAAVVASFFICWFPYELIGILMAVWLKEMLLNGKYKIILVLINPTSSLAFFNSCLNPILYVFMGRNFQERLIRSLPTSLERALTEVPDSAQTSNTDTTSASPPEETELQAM
# Procedure, shortened: as §1
# [3] = FPR2-HL60 EC50, Ca2+ flux, HL-60 cells transfected with FPR2
# [4] = read-out: FPR1-HL60 EC50, Ca2+ flux, HL-60 cells transfected with FPR1
# [5] = read-out: FPR2-HL60 EC50, Ca2+ flux, HL-60 cells transfected with FPR2
EC50 [1] [µM],EC50 (FPR1) [nM],Emax (FPR1) [%],EC50 (FPR2; [3]) [µM],Emax (FPR2) [%],EC50 [2] [µM],FPR1-HL60 Efficacy (FPR1) [%],EC50 (FPR1; [4]) [nM],FPR2-HL60 Efficacy (FPR2) [%],EC50 (FPR2; [5]) [µM],EC50 (FPR3) [nM],FPR3-HL60 Efficacy (FPR3; % of the response induced by 5 nM WKYMVm) [%],"FPR2-HL60 EC50 (FPR2; Ca2+ flux, HL-60 cells transfected with FPR2)",Compound,mPMN Efficacy [2] [%],hPMN Efficacy [1] [%]
5.5 ± 1.6,2700 ± 800,130,0.78 ± 0.1,190,8.4 ± 2.6,,,,,,,,"CCC(=O)c1c(C)nn(CC(=O)Nc2ccc(Br)cc2)c(=O)c1Nc1cccc(OC)c1 [Compound 8b, N-(4-Bromophenyl)-2-[5-(3-methoxyphenylamino)-3-methyl-6-oxo-4-propionylpyridazin-1(6H)-yl]acetamide]",75,
24 ± 4.2,11800 ± 3500,70,8.1 ± 2.1,90,,,,,,,,,"CCCC(=O)c1c(C)nn(CC(=O)Nc2ccc(Br)cc2)c(=O)c1Nc1cccc(OC)c1 [Compound 8c, N-(4-Bromophenyl)-2-[4-butyryl-5-(3-methoxyphenylamino)-3-methyl-6-oxopyridazin-1(6H)-yl]acetamide]",,
8 ± 2.6,15600 ± 2600,45,,,24.1 ± 6.1,,,,,,,,"CCCCC(=O)c1c(C)nn(CC(=O)Nc2ccc(Br)cc2)c(=O)c1Nc1cccc(OC)c1 [Compound 8d, N-(4-Bromophenyl)-2-[5–(3-methoxyphenylamino)-3-methyl-6-oxo-4-pentanoylpyridazin-1(6H)-yl]acetamide]",105,
1.7 ± 0.4,1600 ± 400,110,10.5 ± 2.1,60,15.9 ± 4.9,,,,,,,,"COc1cccc(Nc2c(C(=O)C3CCCC3)c(C)nn(CC(=O)Nc3ccc(Br)cc3)c2=O)c1 [Compound 8e, N-(4-Bromophenyl)-2-[4–cyclopentanecarbonyl-5-(3-methoxyphenylamino)-3-methyl-6-oxopyridazin-1(6H)-yl]acetamide]",120,
,,,,,,110,10000 ± 3200,115,8.7 ± 0.47,,,,"COc1cccc(Nc2c(C(=O)C3CCCCC3)c(C)nn(CC(=O)Nc3ccc(Br)cc3)c2=O)c1 [Compound 8f, N-(4-Bromophenyl)-2-[4-cyclohexanecarbonyl-5-(3-methoxyphenylamino)-3-methyl-6-oxopyridazin-1(6)-yl]acetamide]",,120
0.34 ± 0.11,180 ± 4,185,0.061 ± 0.022,35,,,,,,460 ± 14,35,,"CCc1c(C)nn(CC(=O)Nc2ccc(Br)cc2)c(=O)c1Nc1cccc(OC)c1 [Compound 13a, N-(4-Bromophenyl)-2-[4-ethyl-5-(3-methoxyphenylamino)-3-methyl-6-oxopyridazin-1(6H)-yl]acetamide]",,
,,,,,,,,,,,,completely devoid of activity,"CCCc1c(C)nn(CC(=O)Nc2ccc(Br)cc2)c(=O)c1Nc1cccc(OC)c1 [Compound 13b, N-(4-Bromophenyl)-2-[5-(3-methoxyphenylamino)-3-methyl-6-oxo-4-propylpyridazin-1(6H)-yl]acetamide]",,
1.4 ± 0.8,3600 ± 1100,65,4.5 ± 1.3,30,,,,,,,,,"CCCCc1c(C)nn(CC(=O)Nc2ccc(Br)cc2)c(=O)c1Nc1cccc(OC)c1 [Compound 13c, N-(4-Bromophenyl)-2-[4-butyl-5-(3-methoxyphenylamino)-3-methyl-6-oxopyridazin-1(6H)-yl]acetamide]",,
,,,,,,95,1400 ± 340,115,0.19 ± 0.018,,,,"CCCCCc1c(C)nn(CC(=O)Nc2ccc(Br)cc2)c(=O)c1Nc1cccc(OC)c1 [Compound 13d, N-(4-Bromophenyl)-2-[5-(3-methoxyphenylamino)-3-methyl-6-oxo-4-pentyldazin-1(6H)-yl]acetamide]",,55
22.1 ± 5.3,4400 ± 600,25,2.3 ± 0.49,60,,,,,,,,,"COC(=O)c1c(C)nn(CC(=O)Nc2ccc(Br)cc2)c(=O)c1Nc1cccc(OC)c1 [Compound 19a, Methyl 1-[(4-bromophenylcarbamoyl)methyl]-5-(3-methoxyphenylamino)-1,6-dihydro-3-methyl-6-oxopyridazine-4-carboxylate]",,
6.1 ± 1.7,2500 ± 700,90,1.9 ± 0.03,110,,,,,,,,,"CCOC(=O)c1c(C)nn(CC(=O)Nc2ccc(Br)cc2)c(=O)c1Nc1cccc(OC)c1 [Compound 19b, Ethyl 1-[(4-bromophenylcarbamoyl)methyl]-5-(3-methoxyphenylamino)-1,6-dihydro-3-methyl-6-oxopyridazine-4-carboxylate]",,
,,,,,,135,8400 ± 1500,60,13.5 ± 1.8,,,,"Cc1nn(CC(=O)Nc2ccc(Br)cc2)c(=O)c(N)c1-c1cc[nH]n1 [Compound 25, 2-[5-Amino-3-methyl-6-oxo-4-(1H-pyrazol-3-yl)-6H-pyridazin-1-yl]-N-(4-bromo--phenyl)acetamide]",,140
3.5 ± 0.32,2900 ± 140,75,1.9 ± 0.71,40,5.6 ± 2.4,,,,,,,,"Cc1nn(CC(=O)Nc2ccc(Br)cc2)c(=O)c(N)c1-c1ccn(C)n1 [Compound 26, 2-[5-Amino-3-methyl-4-(1-methyl-1H-pyrazol-3-yl)-6-oxopyridazin-1(6H)-yl]-N-(4-bromophenyl)acetamide]",45,
0.56 ± 0.12,240 ± 90,120,9.6 ± 2,65,,,,,,,,,"COc1cccc(Nc2cc(C)nn(CC(=O)Nc3ccc(Br)cc3)c2=O)c1 [Compound 29a, N-(4-Bromophenyl)-2-[5-(3-methoxyphenylamino)-3-methyl-6-oxopyridazin-1(6H)-yl]-acetamide]",,
4.31 ± 0.4,2500 ± 700,110,8.1 ± 1.7,75,,,,,,,,,"COc1cccc(Nc2cc(C)cn(CC(=O)Nc3ccc(Br)cc3)c2=O)c1 [Compound 29b, N-(4-Bromophenyl)-2-[3-(3-methoxyphenylamino)-5-methyl-2-oxopyridin-1(2H)-yl]acetamide]",,
